# Assay results reported in paper PMC6583925 (Journal of medicinal chemistry, 2019).
# Entries after “also recorded” stand apart in the source; their conditions may differ.
# Molecular target: T1, ABHD12 (Mus musculus, UniProt Q99LR1)
# T1 sequence (Q99LR1 1-398): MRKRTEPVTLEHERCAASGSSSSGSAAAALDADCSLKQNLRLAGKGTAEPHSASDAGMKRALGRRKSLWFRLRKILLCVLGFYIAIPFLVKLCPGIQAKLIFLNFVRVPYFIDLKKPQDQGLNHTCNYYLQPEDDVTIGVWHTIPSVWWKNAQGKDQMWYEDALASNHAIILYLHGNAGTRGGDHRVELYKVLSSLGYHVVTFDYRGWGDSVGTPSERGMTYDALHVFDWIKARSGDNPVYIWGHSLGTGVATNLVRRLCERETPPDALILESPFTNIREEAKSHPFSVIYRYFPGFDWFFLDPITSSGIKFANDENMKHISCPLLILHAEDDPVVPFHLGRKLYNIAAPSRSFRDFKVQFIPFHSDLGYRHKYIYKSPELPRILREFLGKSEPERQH
# Test: gel-based competitive ABPP using the FP-Rh probe, mouse brain membrane proteome
# Format: biochemical
# Conditions: up to 10 μM
# Summary of the method: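 Mouse brain membrane fraction was prepared by dounce homogenization in DPBS, a 1,400 × g clearing spin, and a 16,000 × g spin (45 min, 4 °C). Proteome (1 mg/mL) was pretreated with test compound (20 min rt for (thio)ureas; 45 min 37 °C for carbamates), then labeled with FP-Rh (1 μM final, 45 min, 37 °C). Samples were quenched in SDS loading buffer, separated by SDS-PAGE and read by in-gel fluorescence.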
row,Compound,ABHD12 activity
1,COc1ccc(N2CCN(C(=O)ON3C(=O)C4CN(Cc5ccc(Oc6ccccc6)cc5)CCN4C3=O)CC2)cc1 (stereo not shown) [ABC34],negligible ABHD12 activity up to 10 μM

# Molecular target: T1, ABHD12
# Test: gel-based ABPP of mouse brain membrane proteome using the JJH350 probe
# Format: biochemical
# Conditions: JJH350 probe; SAR statements
# Summary of the method: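 Mouse brain was dounce-homogenized in DPBS, cleared at 1,400 × g (3 min, 4 °C) and spun at 16,000 × g (45 min, 4 °C); the membrane pellet was washed and resuspended. Proteome (1 mg/mL) was pretreated with test compound (20 min rt for (thio)ureas; 45 min 37 °C for carbamates), then labeled with JJH350 (2 μM final, 45 min, 37 °C).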
row,Compound,"ABHD12 inhibitory activity, gel-based ABPP"
1,FC(F)(F)c1cnc(N2CCC(NC(=S)Nc3cnc4ccccc4c3)CC2)c(Cl)c1 [compound 10],diminished potency towards ABHD12
2,Cc1cnc(N2CCN(NC(=S)Nc3cccnc3)CC2)c(Cl)c1 [DO127],did not show any ABHD12 inhibitory activity
3,"Cc1c(Oc2ccc(OC(F)(F)F)cc2)ccnc1N1CCC(NC(=S)Nc2cccnc2)CC1 [compound 40, N-3-Pyridyl-N’-(1-[3-methyl-4-{4-(trifluoromethoxy)phenoxy}pyridine-2-yl]piperidin-4-yl)thiourea]",did not alter potency
4,FC(F)(F)c1ccnc(N2CCC(NC(=S)Nc3cccnc3)CC2)c1 [compound 24],first sub-micromolar inhibitors in this series
5,FC(F)(F)Oc1ccc(Oc2ccnc(N3CCC(NC(=S)Nc4cccnc4)CC3)c2)cc1 [compound 38],increased potency
6,FC(F)(F)c1cnc(N2CCC(NC(=S)Nc3cccnc3)CC2)c(Cl)c1 [DO130],ABHD12 inhibitory activity as commercial AW01275
7,FC(F)(F)Oc1ccc(Oc2ccnc(N3CCC[C@H](NC(=S)Nc4cccnc4)C3)c2Cl)c(Cl)c1 [(S)-DO271],less active than (R)-DO271
8,S=C(Nc1cccnc1)NC1CCN(c2ncccc2Cl)CC1 [compound 22],abolished ABHD12 activity up to 5 μM
9,"COc1ccc(NC(=S)NC2CCN(c3ncc(C(F)(F)F)cc3Cl)CC2)cn1 [compound 9, N-{6-(methoxy)Pyridin-3-yl}-N’-[1-{3-chloro-5-(trifluoromethyl)pyridin-2-yl}piperidin-4-yl]thiourea]",diminished potency towards ABHD12
10,FC(F)(F)c1cnc(N2CCC(NC(=S)Nc3ccccc3)CC2)c(Cl)c1 [compound 12],"retained some ABHD12 inhibitory activity, albeit slightly lower than that of DO130"
11,FC(F)(F)c1cnc(N2CCC(NC(=S)Nc3cccnc3)C2)c(Cl)c1 (stereo not shown) [compound 14],near-complete loss
12,FC(F)(F)c1ccc(N2CCC(NC(=S)Nc3cccnc3)CC2)nc1 [compound 23],only a small loss in potency
13,"Cc1cnc(N2CCC(NC(=S)Nc3cccnc3)CC2)c(Cl)c1 [DO129, N-3-Pyridyl-N’-[1-{3-chloro-5-(methyl)pyridin-2-yl}piperidin-4-yl]thiourea]",exhibited ABHD12 inhibitory activity
14,O=C(Nc1cccnc1)NC1CCN(c2ncc(C(F)(F)F)cc2Cl)CC1 [compound 8],substantial loss in activity
15,Fc1ccc(Oc2ccnc(N3CCC(NC(=S)Nc4cccnc4)CC3)c2)cc1 [compound 37],increased potency
16,FC(F)(F)c1cnc(N2C3CCC2CC(NC(=S)Nc2cccnc2)C3)c(Cl)c1 (stereo not shown) [compound 21],impaired ABHD12 activity relative to DO130
17,N#Cc1c(Oc2ccc(OC(F)(F)F)cc2)ccnc1N1CCC(NC(=S)Nc2cccnc2)CC1 [compound 41],reduced ABHD12 inhibitory activity
18,"FC(F)(F)c1cnc(N2CCCC(NC(=S)Nc3cccnc3)C2)c(Cl)c1 (stereo not shown) [compound 13, N-3-Pyridyl-N’-[1-{3-chloro-5-(trifluoromethyl)pyridin-2-yl}piperidin-3-yl]thiourea]",abolished ABHD12 inhibitory activity; also recorded: dramatically reduced ABHD12 inhibitory activity
19,FC(F)(F)c1cnc(N2CCCC(NC(=S)Nc3cccnc3)CC2)c(Cl)c1 (stereo not shown) [compound 15],substantial reductions
20,FC(F)(F)c1cccc(N2CCC(NC(=S)Nc3cccnc3)CC2)n1 [compound 26],first sub-micromolar inhibitors in this series
21,COc1ccnc(N2CCC(NC(=S)Nc3cccnc3)CC2)c1 [compound 31],even more deleterious effect
22,FC(F)(F)c1cnc(N2CCC(NC(=S)N3CCCc4ccccc43)CC2)c(Cl)c1 [compound 11],diminished potency towards ABHD12
23,CN(C(=S)Nc1cccnc1)C1CCN(c2ncc(C(F)(F)F)cc2Cl)CC1 [compound 20],weakened ABHD12 activity
24,FC(F)(F)Oc1ccc(Oc2ccnc(N3CCC(NC(=S)Nc4cccnc4)CC3)c2C(F)(F)F)cc1 [compound 42],reduced ABHD12 inhibitory activity

# Same assay, conditions: compared to 28 or 38
row,Compound,increase in ABHD12 inhibitory activity [fold]
1,FC(F)(F)Oc1ccc(Oc2ccnc(N3CCC(NC(=S)Nc4cccnc4)CC3)c2Cl)cc1 [compound 39],> 10

# Same assay, conditions: compared to DO264
row,Compound,reduction in potency for ABHD12 inhibition
1,"FC(F)(F)Oc1ccc(Oc2ccnc(N3CCCC(NC(=S)Nc4cccnc4)C3)c2Cl)c(Cl)c1 (racemic) [(S,R)-DO271]","~ 10,000 fold"

# Same assay, conditions: relative to 39
row,Compound,lower potency of regioisomers
1,FC(F)(F)Oc1ccccc1Oc1ccnc(N2CCC(NC(=S)Nc3cccnc3)CC2)c1Cl [compound 44],3–4 fold
2,FC(F)(F)Oc1cccc(Oc2ccnc(N3CCC(NC(=S)Nc4cccnc4)CC3)c2Cl)c1 [compound 43],3–4 fold

# Same assay, conditions: relative to the 4-CF3 analogue
row,Compound,decrease in ABHD12 inhibitory activity on substituting the 4-CF3 group
1,S=C(Nc1cccnc1)NC1CCN(c2cc(Cl)ccn2)CC1 [compound 30],~ 3 fold

# Molecular target: T2, ABHD12 (Homo sapiens, UniProt Q8N2K0)
# T2 sequence (Q8N2K0 1-398): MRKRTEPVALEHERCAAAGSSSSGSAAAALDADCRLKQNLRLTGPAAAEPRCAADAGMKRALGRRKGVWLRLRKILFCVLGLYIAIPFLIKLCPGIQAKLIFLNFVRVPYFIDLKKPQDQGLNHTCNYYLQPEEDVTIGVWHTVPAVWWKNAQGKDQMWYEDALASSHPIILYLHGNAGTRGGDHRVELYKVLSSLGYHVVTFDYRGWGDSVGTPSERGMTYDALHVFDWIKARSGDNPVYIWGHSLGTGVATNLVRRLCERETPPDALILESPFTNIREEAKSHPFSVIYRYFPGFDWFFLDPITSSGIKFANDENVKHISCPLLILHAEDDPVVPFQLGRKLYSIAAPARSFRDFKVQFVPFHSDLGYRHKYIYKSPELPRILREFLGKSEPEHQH
# Test: lyso-PS hydrolysis
# Format: biochemical
# Conditions: 17:1 lyso-PS 100 μM
# Summary of the method: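 Test compound preincubated 20 min at room temperature with ABHD12-overexpressing HEK293T membrane (0.25 mg/mL) in DPBS. 17:1 lyso-PS added (100 μM final) and run 30 min at 37 °C. Quench: 2:1 CHCl3/MeOH containing 1 nmol 15:0 FFA internal standard. Organic phase analysed by LC-MS, ESI negative mode, SIM at m/z 267.20 (17:1 FFA product) and 241.20 (15:0 FFA).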
row,Compound,"ABHD12 inhibitory activity, lyso-PS substrate assay"
1,Cc1cnc(N2CCN(NC(=S)Nc3cccnc3)CC2)c(Cl)c1 [DO127],did not show any ABHD12 inhibitory activity

# System: serine hydrolases
# Test: selectivity by gel-based ABPP with FP-Rh in mouse brain proteome
# Format: biochemical
# Conditions: FP-Rh probe
# Summary of the method: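 Mouse brain homogenised in DPBS and cleared at 1,400 × g. Membranes pelleted at 16,000 × g (45 min, 4 °C) and resuspended in DPBS; used at 1 mg/mL. Test compound pretreatment: (thio)ureas 20 min at room temperature, NHH-carbamates 45 min at 37 °C. FP-Rh labelling (1 μM final) 45 min at 37 °C. Readout: 10% SDS-PAGE, in-gel fluorescence, band intensities quantified.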
row,Compound,selectivity / off-targets among serine hydrolases
1,"COc1ccc(N2CCN(C(=O)ON3C(=O)C4CN(C(=O)c5ccc(Oc6ccccc6)cc5)CCN4C3=O)CC2)cc1 (stereo not shown) [JJH329, 1,3-Dioxo-7-(4-phenoxybenzoyl)hexahydroimidazo[1,5-a]pyrazine-2(3H)-yl 4-(4-methoxyphenyl)piperazine-1-carboxylate]",ABHD6 was observed as the only off-target

# Molecular target: T1, ABHD12
# Test: not given
# Format: in vivo
# Conditions: 30 mg/kg, i.p., mice
# Summary of the method: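 Test compound was suspended in EtOH/PEG40 1:1 by bath sonication, then diluted with 9 volumes of DPBS (EtOH/PEG40/DPBS 1:1:18). Freshly prepared solution was given i.p. at 10 μL/g body weight. Mice were anesthetized with isoflurane and euthanized by cervical dislocation, and tissues were harvested. Tissue membrane proteomes were labeled with JJH350 (2 μM, 45 min, 37 °C), clicked to rhodamine azide and read by in-gel fluorescence.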
row,Compound,in vivo inhibition of ABHD12
1,"COc1ccc(N2CCN(C(=O)ON3C(=O)C4CN(C(=O)c5ccc(Oc6ccccc6)cc5)CCN4C3=O)CC2)cc1 (stereo not shown) [JJH329, 1,3-Dioxo-7-(4-phenoxybenzoyl)hexahydroimidazo[1,5-a]pyrazine-2(3H)-yl 4-(4-methoxyphenyl)piperazine-1-carboxylate]",only marginal inhibition of ABHD12

# Molecular target: T2, ABHD12
# Test: not given
# Format: biochemical
# Conditions: FP-Rh probe 1 μM
row,Compound,time-dependent inhibition of ABHD12
1,FC(F)(F)c1cnc(N2CCC(NC(=S)Nc3cccnc3)CC2)c(Cl)c1 [DO130],did not show time-dependent inhibition of ABHD12
